{
  "source": "ChEMBL document CHEMBL4138048",
  "about": "“Synthesis of substituted 2H-benzo[e]indazole-9-carboxylate as a potent antihyperglycemic agent that may act through IRS-1, Akt and GSK-3β pathways” (Medchemcomm, 2017)",
  "tested_on": "L6",
  "test": "Stimulation of [3H]2-deoxyglucose uptake in rat L6 cells at 10 uM incubated for 16 hrs by scintillation counting method",
  "assay_type": "functional, cell-based",
  "outline": "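L6 myotubes incubated with the compound […]; insulin at 100 nM for 20 min served as the positive control. Uptake of ³H-2-deoxyglucose measured and expressed as fold stimulation relative to the control condition.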",
  "note": "Calls of active or inactive are those of the source. No cut-off for these calls is given here.",
  "data": [
    {"smiles": "COC(=O)c1c(SC)cc(-c2ccc(Cl)cc2)c2c1-c1cn(-c3ccccc3)nc1CC2", "values": [
      {"measurement": "Activity", "result": "inactive"}
    ]}
  ]
}
